ChEMBL document CHEMBL2010643 (Bioorg Med Chem Lett, 2012)
Calls of active or inactive are those of the source. No cut-off for these calls is given here.

Key:
[1] = molecular target: Dual specificity mitogen-activated protein kinase kinase 6 (Homo sapiens) (UniProt P52564); assay: Inhibition of MKK6 assessed as residual activity at 1 uM relative to control
[2] = molecular target: Tyrosine-protein kinase BTK (Homo sapiens) (UniProt Q06187); assay: Inhibition of BTK assessed as residual activity at 1 uM relative to control
How it was run: (§1)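 Standard radioactivity-based enzymatic assays were run across a 124-kinase panel (Dundee profiling), with compound at 1 µM. Kinase activity was expressed relative to control.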

[3] = molecular target: Serine/threonine-protein kinase 26 (Homo sapiens) (UniProt Q9P289); assay: Inhibition of MST4 assessed as residual activity at 10 uM relative to control
[4] = molecular target: Calcium/calmodulin-dependent protein kinase kinase 2 (Homo sapiens) (UniProt Q96RR4); assay: Inhibition of CAMKKb assessed as residual activity at 1 uM relative to control; how it was run: as §1
[5] = molecular target: T1, Cyclin-dependent kinase 2/cyclin A (Homo sapiens) (UniProt P24941+P20248+P78396); assay: Inhibition of CDK2-Cyclin A assessed as residual activity at 10 uM relative to control; type: protein-complex assay
[6] = molecular target: T2, Leucine-rich repeat serine/threonine-protein kinase 2 (Homo sapiens, UniProt Q5S007); assay: Inhibition of wild type LRRK2 phosphorylation at Ser935 in human lymphoblastoid cells at 0.03 to 3 uM after 90 mins by Western blot analysis; type: cell-based
[7] = molecular target: RAC-alpha serine/threonine-protein kinase (Homo sapiens) (UniProt P31749); assay: Inhibition of PKBalpha assessed as residual activity at 1 uM relative to control
[8] = molecular target: Eukaryotic translation initiation factor 2-alpha kinase 3 (Homo sapiens) (UniProt Q9NZJ5); assay: Inhibition of EIF2AK3 assessed as residual activity at 1 uM relative to control; how it was run: as §1
[9] = test system: Leucine-rich repeat serine/threonine-protein kinase 2 (Homo sapiens), Q5S007 [A2016T]; assay: Inhibition of LRRK2 A2016T mutant phosphorylation at Ser910 expressed in HEK293 cells at 1 to 3 uM after 90 mins by immunoblot analysis; type: cell-based
[10] = molecular target: T1, Cyclin-dependent kinase 2/cyclin A (Homo sapiens); assay: Inhibition of CDK2-Cyclin A assessed as residual activity at 1 uM relative to control; type: protein-complex assay; how it was run: as §1
[11] = molecular target: Mitogen-activated protein kinase 12 (Homo sapiens) (UniProt P53778); assay: Inhibition of p38gamma MAPK assessed as residual activity at 1 uM relative to control
How it was run: (§2)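 Radioactivity-based enzymatic kinase assays run across a 124-kinase profiling panel (Dundee), reporting the remaining kinase activity relative to a control.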

[12] = molecular target: Mitogen-activated protein kinase 14 (Homo sapiens) (UniProt Q16539); assay: Inhibition of p38alpha MAPK assessed as residual activity at 1 uM relative to control; how it was run: as §2
[13] = molecular target: Dual specificity tyrosine-phosphorylation-regulated kinase 2 (Homo sapiens) (UniProt Q92630); assay: Inhibition of DYRK2 assessed as residual activity at 10 uM relative to control
[14] = molecular target: Protein-tyrosine kinase 6 (Homo sapiens) (UniProt Q13882); assay: Inhibition of BRK assessed as residual activity at 1 uM relative to control
[15] = molecular target: T2, Leucine-rich repeat serine/threonine-protein kinase 2; assay: Inhibition of wild type LRRK2 phosphorylation at Ser910 in human lymphoblastoid cells at 0.03 to 3 uM after 90 mins by Western blot analysis; type: cell-based
[16] = test system: Mus musculus; assay: Inhibition of LRRK2 phosphorylation at Ser935 in C57BL/6 mouse brain at 10 to 50 mg/kg, po administered for 8 hrs followed by 2 hrs dosing; type: functional, organism-based
How it was run: (§3)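 Mice were dosed by oral gavage at 10 or 50 mg/kg. Brain, spleen and kidney were collected. Endogenous LRRK2 was resolved by SDS–PAGE and blotted with phospho-specific antibodies to Ser910 and Ser935 and with an antibody to total LRRK2.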

[17] = molecular target: Ribosomal protein S6 kinase beta-1 (Homo sapiens) (UniProt P23443); assay: Inhibition of S6K1 assessed as residual activity at 1 uM relative to control
[18] = molecular target: Serine/threonine-protein kinase pim-2 (Homo sapiens) (UniProt Q9P1W9); assay: Inhibition of PIM2 assessed as residual activity at 1 uM relative to control
[19] = molecular target: Leucine-rich repeat serine/threonine-protein kinase 2 (Mus musculus) (UniProt Q5S006); assay: Inhibition of wild type LRRK2 phosphorylation at Ser935 in mouse 3T3 cells after 90 mins by Western blot analysis; type: cell-based
How it was run: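 Mouse Swiss 3T3 cells treated with DMSO or increasing inhibitor concentrations for 90 min. Endogenous LRRK2 in lysates immunoblotted with purified phospho-specific antibodies to Ser910 and Ser935 and with a total LRRK2 antibody. Blots done in duplicate, representative of at least two independent experiments.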

[20] = molecular target: Ribosomal protein S6 kinase beta-1 (Homo sapiens) (UniProt P23443); assay: Inhibition of S6K1 assessed as residual activity at 10 uM relative to control
[21] = molecular target: Tyrosine-protein kinase ZAP-70 (Homo sapiens) (UniProt P43403); assay: Inhibition of ZAP70 assessed as residual activity at 10 uM relative to control; how it was run: as §2
[22] = Inhibition of CK1 assessed as residual activity at 1 uM relative to control; how it was run: as §1
[23] = molecular target: Insulin receptor-related protein (Homo sapiens) (UniProt P14616); assay: Inhibition of IRR assessed as residual activity at 1 uM relative to control
[24] = molecular target: Serine/threonine-protein kinase TBK1 (Homo sapiens) (UniProt Q9UHD2); assay: Inhibition of TBK1 assessed as residual activity at 10 uM relative to control
[25] = molecular target: MAP kinase-interacting serine/threonine-protein kinase 2 (Homo sapiens) (UniProt Q9HBH9); assay: Inhibition of MNK2 assessed as residual activity at 1 uM relative to control
[26] = molecular target: Tau-tubulin kinase 1 (Homo sapiens) (UniProt Q5TCY1); assay: Inhibition of TTBK1 assessed as residual activity at 10 uM relative to control; how it was run: as §2
[27] = molecular target: Maternal embryonic leucine zipper kinase (Homo sapiens) (UniProt Q14680); assay: Inhibition of MELK assessed as residual activity at 1 uM relative to control
[28] = test system: Mus musculus; assay: Inhibition of LRRK2 phosphorylation at Ser910 in C57BL/6 mouse kidney at 50 mg/kg, po administered for 8 hrs followed by 2 hrs dosing; type: functional, organism-based; parameters: dose 50 mg/kg; how it was run: as §3
[29] = test system: Mus musculus; assay: Inhibition of LRRK2 phosphorylation at Ser910 in C57BL/6 mouse spleen at 10 mg/kg, po administered for 8 hrs followed by 2 hrs dosing; type: functional, organism-based; parameters: dose 10 mg/kg; how it was run: as §3
[30] = molecular target: Receptor-interacting serine/threonine-protein kinase 2 (Homo sapiens) (UniProt O43353); assay: Inhibition of RIPK2 assessed as residual activity at 1 uM relative to control
[31] = molecular target: Tyrosine-protein kinase BTK (Homo sapiens) (UniProt Q06187); assay: Inhibition of BTK assessed as residual activity at 10 uM relative to control
[32] = molecular target: T2, Leucine-rich repeat serine/threonine-protein kinase 2; assay: Inhibition of wild-type LRRK2 phosphorylation at Ser910 expressed in HEK293 cells at 0.1 to 0.3 uM after 90 mins by immunoblot analysis; type: cell-based
How it was run: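 HEK293 cells stably expressing wild-type GFP-LRRK2 exposed to DMSO or increasing inhibitor concentrations for 90 min. Lysates immunoblotted for LRRK2 phosphorylated at Ser910 and Ser935 and for total LRRK2.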

[33] = molecular target: Tyrosine-protein kinase CSK (Homo sapiens) (UniProt P41240); assay: Inhibition of CSK assessed as residual activity at 10 uM relative to control

T2 sequence (Q5S007 whole entry): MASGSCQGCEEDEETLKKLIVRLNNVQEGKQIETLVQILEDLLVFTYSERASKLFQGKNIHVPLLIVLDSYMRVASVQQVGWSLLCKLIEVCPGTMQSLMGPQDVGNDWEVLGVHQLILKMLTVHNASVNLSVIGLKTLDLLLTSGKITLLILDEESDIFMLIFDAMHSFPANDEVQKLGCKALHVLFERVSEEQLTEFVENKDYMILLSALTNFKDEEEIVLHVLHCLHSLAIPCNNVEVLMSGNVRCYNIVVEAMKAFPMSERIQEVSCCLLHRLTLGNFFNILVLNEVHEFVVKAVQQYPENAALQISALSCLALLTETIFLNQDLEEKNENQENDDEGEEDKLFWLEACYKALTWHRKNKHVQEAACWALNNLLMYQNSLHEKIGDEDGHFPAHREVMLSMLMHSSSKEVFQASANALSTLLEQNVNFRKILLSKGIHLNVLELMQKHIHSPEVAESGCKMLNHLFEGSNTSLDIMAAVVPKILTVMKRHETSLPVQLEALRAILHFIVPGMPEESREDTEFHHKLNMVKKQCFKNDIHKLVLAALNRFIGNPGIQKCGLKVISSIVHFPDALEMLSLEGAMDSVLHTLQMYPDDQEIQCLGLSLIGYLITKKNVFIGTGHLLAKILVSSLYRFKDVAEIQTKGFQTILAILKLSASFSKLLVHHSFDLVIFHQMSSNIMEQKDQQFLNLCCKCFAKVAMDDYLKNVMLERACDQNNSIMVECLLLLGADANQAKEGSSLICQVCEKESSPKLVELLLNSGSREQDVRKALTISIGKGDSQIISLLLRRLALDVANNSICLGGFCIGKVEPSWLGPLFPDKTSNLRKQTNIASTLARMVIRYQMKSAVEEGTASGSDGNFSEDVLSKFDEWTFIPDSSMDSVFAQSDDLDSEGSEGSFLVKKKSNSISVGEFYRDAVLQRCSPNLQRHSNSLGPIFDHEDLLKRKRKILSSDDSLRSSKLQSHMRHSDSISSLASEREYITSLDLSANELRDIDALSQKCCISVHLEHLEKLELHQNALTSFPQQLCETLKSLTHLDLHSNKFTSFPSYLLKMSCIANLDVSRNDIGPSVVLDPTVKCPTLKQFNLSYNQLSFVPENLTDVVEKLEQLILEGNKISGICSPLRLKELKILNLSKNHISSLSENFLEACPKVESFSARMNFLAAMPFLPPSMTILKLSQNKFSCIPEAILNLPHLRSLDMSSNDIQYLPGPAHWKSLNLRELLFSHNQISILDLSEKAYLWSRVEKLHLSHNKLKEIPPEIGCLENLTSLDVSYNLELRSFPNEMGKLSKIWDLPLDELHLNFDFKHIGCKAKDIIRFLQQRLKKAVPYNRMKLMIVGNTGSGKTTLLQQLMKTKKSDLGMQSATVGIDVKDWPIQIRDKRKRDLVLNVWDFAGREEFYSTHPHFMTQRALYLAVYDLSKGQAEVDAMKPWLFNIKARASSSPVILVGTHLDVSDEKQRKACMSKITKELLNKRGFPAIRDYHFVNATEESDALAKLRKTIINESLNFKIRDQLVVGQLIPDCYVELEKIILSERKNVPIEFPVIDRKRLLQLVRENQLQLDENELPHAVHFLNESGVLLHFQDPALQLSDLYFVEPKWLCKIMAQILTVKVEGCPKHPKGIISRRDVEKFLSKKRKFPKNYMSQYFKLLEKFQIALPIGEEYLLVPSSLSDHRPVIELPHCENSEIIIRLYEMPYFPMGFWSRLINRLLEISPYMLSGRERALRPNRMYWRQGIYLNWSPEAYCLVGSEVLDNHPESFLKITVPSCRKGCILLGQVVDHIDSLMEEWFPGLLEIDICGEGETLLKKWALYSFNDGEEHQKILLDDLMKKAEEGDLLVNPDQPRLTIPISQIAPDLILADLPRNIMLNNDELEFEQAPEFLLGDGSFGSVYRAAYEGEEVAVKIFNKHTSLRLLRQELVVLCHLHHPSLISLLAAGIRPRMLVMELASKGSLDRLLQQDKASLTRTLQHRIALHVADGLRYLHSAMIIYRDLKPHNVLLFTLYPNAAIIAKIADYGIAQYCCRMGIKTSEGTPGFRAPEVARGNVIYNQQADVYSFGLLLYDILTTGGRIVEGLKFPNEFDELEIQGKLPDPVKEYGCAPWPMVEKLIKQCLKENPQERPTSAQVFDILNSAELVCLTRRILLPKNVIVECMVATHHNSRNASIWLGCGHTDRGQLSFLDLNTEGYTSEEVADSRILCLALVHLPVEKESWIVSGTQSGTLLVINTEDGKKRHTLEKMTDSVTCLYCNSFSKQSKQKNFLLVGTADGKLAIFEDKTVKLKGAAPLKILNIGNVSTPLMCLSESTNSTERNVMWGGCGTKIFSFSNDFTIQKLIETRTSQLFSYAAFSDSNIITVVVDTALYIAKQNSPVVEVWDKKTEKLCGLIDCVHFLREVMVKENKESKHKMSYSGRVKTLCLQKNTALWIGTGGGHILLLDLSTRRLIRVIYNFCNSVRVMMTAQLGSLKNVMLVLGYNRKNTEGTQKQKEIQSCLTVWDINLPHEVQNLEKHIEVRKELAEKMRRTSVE
Tyrosine-protein kinase BTK (Homo sapiens), sequence (Q06187 whole entry): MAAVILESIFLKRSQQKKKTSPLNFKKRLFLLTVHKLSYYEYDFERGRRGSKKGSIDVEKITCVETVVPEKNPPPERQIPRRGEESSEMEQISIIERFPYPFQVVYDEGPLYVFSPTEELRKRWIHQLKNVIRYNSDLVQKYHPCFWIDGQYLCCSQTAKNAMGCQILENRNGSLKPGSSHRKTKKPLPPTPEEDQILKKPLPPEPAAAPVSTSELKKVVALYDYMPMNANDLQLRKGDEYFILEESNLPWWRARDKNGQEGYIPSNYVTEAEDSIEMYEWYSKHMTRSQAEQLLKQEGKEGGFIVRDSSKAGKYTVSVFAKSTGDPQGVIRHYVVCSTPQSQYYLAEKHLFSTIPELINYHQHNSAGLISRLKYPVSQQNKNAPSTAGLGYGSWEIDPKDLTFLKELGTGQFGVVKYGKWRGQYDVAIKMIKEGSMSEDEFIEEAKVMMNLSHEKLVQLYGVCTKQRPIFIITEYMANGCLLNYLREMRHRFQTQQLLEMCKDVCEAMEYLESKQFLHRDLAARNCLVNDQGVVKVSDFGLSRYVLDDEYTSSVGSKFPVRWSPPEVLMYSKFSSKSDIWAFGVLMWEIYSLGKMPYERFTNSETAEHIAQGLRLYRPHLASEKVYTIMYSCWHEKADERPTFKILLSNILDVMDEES
Ribosomal protein S6 kinase beta-1 (Homo sapiens), sequence (P23443 whole entry, looked up): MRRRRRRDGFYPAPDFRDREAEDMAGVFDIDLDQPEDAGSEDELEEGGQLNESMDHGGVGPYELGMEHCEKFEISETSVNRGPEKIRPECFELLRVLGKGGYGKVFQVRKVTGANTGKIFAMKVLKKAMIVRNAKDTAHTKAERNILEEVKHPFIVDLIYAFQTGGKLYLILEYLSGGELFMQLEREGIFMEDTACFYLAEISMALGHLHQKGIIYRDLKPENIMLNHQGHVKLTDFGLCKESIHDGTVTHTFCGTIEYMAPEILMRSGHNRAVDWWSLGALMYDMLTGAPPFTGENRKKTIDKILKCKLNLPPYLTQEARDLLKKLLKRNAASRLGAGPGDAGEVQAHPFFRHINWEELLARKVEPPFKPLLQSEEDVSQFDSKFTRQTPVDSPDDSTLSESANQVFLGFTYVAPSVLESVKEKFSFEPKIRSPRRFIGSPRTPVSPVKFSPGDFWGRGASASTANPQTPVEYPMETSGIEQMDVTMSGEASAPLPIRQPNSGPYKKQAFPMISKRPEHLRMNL
Serine/threonine-protein kinase 26 (Homo sapiens), sequence (Q9P289 2-416 limits assumed): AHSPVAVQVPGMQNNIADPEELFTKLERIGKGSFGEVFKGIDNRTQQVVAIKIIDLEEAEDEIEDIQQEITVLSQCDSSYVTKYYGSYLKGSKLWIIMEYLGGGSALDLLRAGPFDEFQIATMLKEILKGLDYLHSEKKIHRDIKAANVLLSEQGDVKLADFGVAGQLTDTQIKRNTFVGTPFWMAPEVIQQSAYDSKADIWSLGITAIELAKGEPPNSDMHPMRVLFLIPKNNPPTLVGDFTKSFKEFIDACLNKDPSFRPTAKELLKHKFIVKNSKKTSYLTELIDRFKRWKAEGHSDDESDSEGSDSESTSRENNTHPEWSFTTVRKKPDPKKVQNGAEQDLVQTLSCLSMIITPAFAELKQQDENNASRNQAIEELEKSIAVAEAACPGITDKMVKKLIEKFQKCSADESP
MAP kinase-interacting serine/threonine-protein kinase 2 (Homo sapiens), sequence (Q9HBH9 whole entry, looked up): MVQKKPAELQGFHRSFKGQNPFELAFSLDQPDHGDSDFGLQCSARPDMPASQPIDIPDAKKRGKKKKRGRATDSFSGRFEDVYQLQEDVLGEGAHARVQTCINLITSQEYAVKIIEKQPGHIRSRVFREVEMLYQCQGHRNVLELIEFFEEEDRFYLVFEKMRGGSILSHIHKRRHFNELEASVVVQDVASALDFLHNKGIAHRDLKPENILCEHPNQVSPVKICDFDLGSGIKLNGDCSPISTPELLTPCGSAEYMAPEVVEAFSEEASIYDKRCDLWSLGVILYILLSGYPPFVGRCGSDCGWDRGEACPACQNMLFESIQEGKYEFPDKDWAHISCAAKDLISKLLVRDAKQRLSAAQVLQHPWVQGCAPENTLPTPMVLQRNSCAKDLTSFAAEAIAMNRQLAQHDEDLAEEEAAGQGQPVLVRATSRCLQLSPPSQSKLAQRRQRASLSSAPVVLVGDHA
Leucine-rich repeat serine/threonine-protein kinase 2 (Homo sapiens), Q5S007 [A2016T], sequence (Q5S007 whole entry A2016T): as the sequence (Q5S007 whole entry) above, with A2016T counted along it
Dual specificity mitogen-activated protein kinase kinase 6 (Homo sapiens), sequence (P52564 whole entry): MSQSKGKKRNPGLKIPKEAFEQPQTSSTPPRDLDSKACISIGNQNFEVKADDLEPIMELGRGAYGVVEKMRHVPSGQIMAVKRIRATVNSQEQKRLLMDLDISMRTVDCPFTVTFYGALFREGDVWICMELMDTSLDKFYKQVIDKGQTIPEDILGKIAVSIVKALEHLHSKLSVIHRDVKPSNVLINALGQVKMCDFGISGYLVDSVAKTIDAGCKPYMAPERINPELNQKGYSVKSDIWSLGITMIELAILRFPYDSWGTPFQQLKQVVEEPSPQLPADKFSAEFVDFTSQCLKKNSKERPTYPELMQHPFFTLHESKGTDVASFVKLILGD

Structure (SMILES): COc1cc(N2CCC(N3CCN(C)CC3)CC2)ccc1Nc1ncc(Cl)c(Nc2ccccc2S(=O)(=O)C(C)C)n1 [TAE-684]
- Activity [1]: 90%
- Activity [2]: 53%
- Activity [3]: 55%
- Activity [4]: 9%
- Activity [5]: 38%
- inhibition [6]: Active
- Activity [7]: 102%
- Activity [8]: 101%
- inhibition [9]: Active
- Activity [10]: 68%
- Activity [11]: 102%
- Activity [12]: 88%
- Activity [13]: 106%
- Activity [14]: 5%
- inhibition [15]: Active
- inhibition [16]: inactive
- Activity [17]: 99%
- Activity [18]: 91%
- inhibition [19]: Dose-dependent effect
- Activity [20]: 68%
- Activity [21]: 129%
- Activity [22]: 102%
- Activity [23]: 98%
- Activity [24]: 71%
- Activity [25]: 101%
- Activity [26]: 101%
- Activity [27]: 71%
- inhibition [28]: Active
- inhibition [29]: Active
- Activity [30]: 94%
- Activity [31]: 38%
- inhibition [32]: Active
- Activity [33]: 33%
